{"source": "ChEMBL document CHEMBL4680131", "about": "“Fangchinoline derivatives induce cell cycle arrest and apoptosis in human leukemia cell lines via suppression of the PI3K/AKT and MAPK signaling pathway” (Eur J Med Chem, 2020)", "key": {"HEL [1]": {"system": "HEL", "assay": "Induction of apoptosis in human HEL cells assessed as increase in caspase 3 cleavage by Western blot analysis", "type": "functional, cell-based", "procedure,_shortened": "(§1)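 HEL cells were lysed in RIPA after compound or DMSO treatment. Lysates were run on 10% SDS-PAGE, transferred to PVDF and blocked in 5% BSA for 1 h. Blots were probed overnight at 4 °C with antibodies to PARP, caspase-3, caspase-9, c-MYC or p21, then HRP secondary for 2 h, and detected by ECL. β-actin served as loading control.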"}, "HEL [2]": {"system": "HEL", "assay": "Potency index, ratio of vincristine IC50 to test compound IC50 for human HEL cells", "type": "functional"}, "HEL [3]": {"system": "HEL", "assay": "Induction of apoptosis in human HEL cells assessed as increase in PARP cleavage by Western blot analysis", "type": "functional, cell-based", "procedure,_shortened": "as §1"}, "HEL [4]": {"system": "HEL", "assay": "Induction of apoptosis in human HEL cells assessed as early apoptotic cells by Annexin-V/propidium iodide staining-based flow cytometric analysis (reference value: 2.26%)", "type": "functional"}, "HEL [5]": {"system": "HEL", "assay": "Cytotoxicity against human HEL cells assessed as reduction in cell viability incubated for 48 hrs by MTT assay", "type": "functional, cell-based", "procedure,_shortened": "(§2)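 MTT viability after 48 h exposure. Cells (1×10^4/well) were allowed 24 h at 37 °C before dosing. Leukemia lines were grown in RPMI and breast lines in high-glucose DMEM, each with 5% FBS under 5% CO2. MTT was added for 4 h, formazan dissolved in DMSO, and absorbance read at 490 nm. Triplicate wells; values averaged over at least 3 independent experiments.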"}, "MDA-MB-231 [6]": {"system": "MDA-MB-231", "assay": "Cytotoxicity against human MDA-MB-231 cells assessed as reduction in cell viability incubated for 48 hrs by MTT assay", "type": "functional, cell-based", "conditions": "MDA-MB-231, 48 h", "procedure,_shortened": "as §2"}, "HEL [7]": {"system": "HEL", "assay": "Potency index, ratio of fangchinoline IC50 to test compound IC50 for human HEL cells", "type": "functional"}, "MDA-MB-231 [8]": {"system": "MDA-MB-231", "assay": "Potency index, ratio of fangchinoline IC50 to test compound IC50 for human MDA-MB-231 cells", "type": "functional"}, "MDA-MB-231 [9]": {"system": "MDA-MB-231", "assay": "Potency index, ratio of vincristine IC50 to test compound IC50 for human MDA-MB-231 cells", "type": "functional"}, "HEL [10]": {"system": "HEL", "assay": "Induction of apoptosis in human HEL cells assessed as necrotic cells by Annexin-V/propidium iodide staining-based flow cytometric analysis (reference value: 0.34%)", "type": "functional"}, "HEL [11]": {"system": "HEL", "assay": "Antiproliferative activity against human HEL cells assessed as reduction in cell viability incubated for 12 to 72 hrs by MTT assay", "type": "functional, cell-based", "conditions": "dose 0.5-2 µM, time 12-72 hrs", "procedure,_shortened": "(§3)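 HEL cells were kept in RPMI with 5% FBS at 37 °C and 5% CO2. They were seeded at 1×10^4/well and given 24 h before dosing. Exposure ran 12, 24, 36, 48 or 72 h, then MTT was added for 4 h, formazan dissolved in DMSO, and absorbance read at 490 nm. Triplicate wells, repeated at least three times.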"}, "HEL [12]": {"system": "HEL", "assay": "Induction of apoptosis in human HEL cells assessed as viable cells by Annexin-V/propidium iodide staining-based flow cytometric analysis (reference value: 96.62%)", "type": "functional"}, "HEL [13]": {"system": "HEL", "assay": "Induction of apoptosis in human HEL cells assessed as late apoptotic cells by Annexin-V/propidium iodide staining-based flow cytometric analysis (reference value: 0.76%)", "type": "functional"}, "MCF7 [14]": {"system": "MCF7", "assay": "Potency index, ratio of vincristine IC50 to test compound IC50 for human MCF-7 cells", "type": "functional"}, "HEL [15]": {"system": "HEL", "assay": "Inhibition of Akt in human HEL cells assessed as PI3K/AKT phosphorylation at 2.5 uM after 8 hrs by Western blot analysis", "type": "cell-based", "procedure,_shortened": "(§4)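 HEL cells were treated with 2.5 µM for 8 h, with DMSO as control. RIPA lysates were run on 10% SDS-PAGE and transferred to PVDF. Blots were blocked in 5% BSA, incubated overnight at 4 °C with antibodies to total and phospho Akt, ERK and JNK, then HRP secondary, and detected by ECL. Bands were normalized to β-actin; means ± SD of triplicates in three independent runs; t-test.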"}, "MCF7 [16]": {"system": "MCF7", "assay": "Cytotoxicity against human MCF-7 cells assessed as reduction in cell viability incubated for 48 hrs by MTT assay", "type": "functional, cell-based", "conditions": "MCF7, 48 h", "procedure,_shortened": "as §2"}, "HEL [17]": {"system": "HEL", "assay": "Induction of apoptosis in human HEL cells assessed as increase in caspase 9 cleavage by Western blot analysis", "type": "functional, cell-based", "procedure,_shortened": "as §1"}, "[18]": {"assay": "Inhibition of AKT (unknown origin) by ELISA assay", "parameters": "species or system Homo sapiens", "procedure,_shortened": "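Akt kinase activity kit run per the manufacturer's protocol. Akt source was lysate of compound-treated human leukemia HEL cells, purified on a Mono Q anion-exchange column before the kinase measurement. HEL cells were grown in RPMI with 5% FBS at 37 °C and 5% CO2. The value is reported as an IC50.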"}, "MCF7 [19]": {"system": "MCF7", "assay": "Potency index, ratio of fangchinoline IC50 to test compound IC50 for human MCF-7 cells", "type": "functional"}, "HEL [20]": {"system": "HEL", "assay": "Induction of cell cycle arrest in human HEL cells assessed as accumulation of cells at G0/G1 phase measured after 1 hrs by flow cytometry", "type": "functional, cell-based", "procedure,_shortened": "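HEL cells (2×10^5/well) were given DMSO or compound, then fixed in ice-cold 70% ethanol at 4 °C overnight and washed in PBS. Cells were stained 1 h at 37 °C in the dark with PBS containing 50 µg/mL PI and 100 µg/mL RNase. DNA content was analyzed by flow cytometry.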"}, "K562": {"system": "K562", "assay": "Cytotoxicity against human K562 cells assessed as reduction in cell viability incubated for 48 hrs by MTT assay", "type": "functional, cell-based", "conditions": "K562, 48 h", "procedure,_shortened": "as §2"}, "HEL [21]": {"system": "HEL", "assay": "Induction of cell cycle arrest in human HEL cells assessed as down regulation of cMyc incubated for 1 hr by Western blot analysis", "type": "functional, cell-based", "procedure,_shortened": "as §1"}, "HEL [22]": {"system": "HEL", "assay": "Inhibition of ERK phosphorylation in human HEL cells at 2.5 uM after 8 hrs by Western blot analysis", "type": "cell-based", "procedure,_shortened": "as §4"}, "HEL [23]": {"system": "HEL", "assay": "Induction of apoptosis in human HEL cells assessed as increase in JNK phosphorylation at 2.5 uM after 8 hrs by Western blot analysis", "type": "functional, cell-based", "procedure,_shortened": "as §4"}, "HEL [24]": {"system": "HEL", "assay": "Antiproliferative activity against human HEL cells assessed as reduction in cell viability at 0.5 to 2 uM by MTT assay", "type": "functional, cell-based", "conditions": "dose 0.5-2 µM, time 12.0 hrs, TDE = time-dependent effect", "procedure,_shortened": "as §3"}, "HEL [25]": {"system": "HEL", "assay": "Induction of cell cycle arrest in human HEL cells assessed as up regulation of p21 incubated for 1 hr by Western blot analysis", "type": "functional, cell-based", "procedure,_shortened": "as §1"}}, "note": "The source made the active and inactive calls. No cut-off for these calls is given here.", "data": [{"smiles": "COc1ccc2cc1Oc1ccc(cc1)C[C@H]1c3cc(c(OC)cc3CCN1C)Oc1c(OC(=O)C3CCCS3)c(OC)cc3c1[C@H](C2)N(C)CC3", "note": "(stereo partly specified)", "values": [{"measurement": "Activity", "setting": "HEL [1]", "result": "Active"}, {"measurement": "Ratio IC50", "setting": "HEL [2]", "result": 10}, {"measurement": "Activity", "setting": "HEL [3]", "result": "Active"}, {"measurement": "Activity", "setting": "HEL [4]", "result": 19.97, "unit": "%"}, {"measurement": "IC50", "setting": "HEL [5]", "result": 1520, "unit": "nM"}, {"measurement": "IC50", "setting": "MDA-MB-231 [6]", "result": 1600, "unit": "nM"}, {"measurement": "Ratio IC50", "setting": "HEL [7]", "result": 15}, {"measurement": "Ratio IC50", "setting": "MDA-MB-231 [8]", "result": 36}, {"measurement": "Ratio IC50", "setting": "MDA-MB-231 [9]", "result": 10}, {"measurement": "Activity", "setting": "HEL [10]", "result": 3.38, "unit": "%"}, {"measurement": "Activity", "setting": "HEL [11]", "result": "Dose-dependent effect"}, {"measurement": "Activity", "setting": "HEL [12]", "result": 48.12, "unit": "%"}, {"measurement": "Activity", "setting": "HEL [13]", "result": 27.92, "unit": "%"}, {"measurement": "Ratio IC50", "setting": "MCF7 [14]", "result": 10}, {"measurement": "inhibition", "setting": "HEL [15]", "result": "Active"}, {"measurement": "IC50", "setting": "MCF7 [16]", "result": 4010, "unit": "nM"}, {"measurement": "Activity", "setting": "HEL [17]", "result": "Active"}, {"measurement": "IC50", "setting": "[18]", "result": 550, "unit": "nM"}, {"measurement": "Ratio IC50", "setting": "MCF7 [19]", "result": 9}, {"measurement": "Activity", "setting": "HEL [20]", "result": "Active"}, {"measurement": "IC50", "setting": "K562", "result": 1530, "unit": "nM"}, {"measurement": "Activity", "setting": "HEL [21]", "result": "Active"}, {"measurement": "inhibition", "setting": "HEL [22]", "result": "Active"}, {"measurement": "Activity", "setting": "HEL [23]", "result": "Active"}, {"measurement": "Activity", "setting": "HEL [24]", "result": "Tde"}, {"measurement": "Activity", "setting": "HEL [25]", "result": "Active"}]}]}
